Measurements taken from ChEMBL document CHEMBL1144993, “Imidazoline binding sites (IBS) profile modulation: key role of the bridge in determining I1-IBS or I2-IBS selectivity within a series of 2-phenoxymethylimidazoline analogues” (J Med Chem, 2003).

Experiments:
[1] = Relative binding to imidazoline I2 and alpha-2 adrenergic receptors ([…])
[2] = Relative binding to imidazoline I1 and imidazoline I2 binding sites ([…])
[3] = Relative binding to imidazoline I1 and alpha-2 adrenergic receptors ([…])
[4] = Relative binding to imidazoline I2 and imidazoline I1 binding sites ([…])
[5] = Displacement of [125I]p-iodoclonidine from imidazoline receptor I-1 in rat pheochromocytoma cells
[6] = molecular target: T1, Adrenergic receptor alpha-2 (Rattus norvegicus, UniProt P22086+P19328+P22909); assay: Displacement of [3H]clonidine from rat cortex membrane Alpha-2 adrenergic receptors
T1 sequence (P22086 whole entry): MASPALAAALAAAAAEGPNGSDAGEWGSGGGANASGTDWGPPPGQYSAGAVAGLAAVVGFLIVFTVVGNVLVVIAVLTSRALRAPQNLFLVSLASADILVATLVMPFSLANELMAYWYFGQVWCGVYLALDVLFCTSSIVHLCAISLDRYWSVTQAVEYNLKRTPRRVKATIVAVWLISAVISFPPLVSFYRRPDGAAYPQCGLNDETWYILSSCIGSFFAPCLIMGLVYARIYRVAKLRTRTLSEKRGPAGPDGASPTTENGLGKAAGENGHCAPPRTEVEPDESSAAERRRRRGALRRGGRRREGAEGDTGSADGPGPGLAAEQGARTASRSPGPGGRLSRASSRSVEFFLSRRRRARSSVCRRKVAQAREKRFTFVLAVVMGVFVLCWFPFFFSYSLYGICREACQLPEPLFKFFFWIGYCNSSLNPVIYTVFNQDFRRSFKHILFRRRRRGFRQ
T1 sequence (P19328 whole entry): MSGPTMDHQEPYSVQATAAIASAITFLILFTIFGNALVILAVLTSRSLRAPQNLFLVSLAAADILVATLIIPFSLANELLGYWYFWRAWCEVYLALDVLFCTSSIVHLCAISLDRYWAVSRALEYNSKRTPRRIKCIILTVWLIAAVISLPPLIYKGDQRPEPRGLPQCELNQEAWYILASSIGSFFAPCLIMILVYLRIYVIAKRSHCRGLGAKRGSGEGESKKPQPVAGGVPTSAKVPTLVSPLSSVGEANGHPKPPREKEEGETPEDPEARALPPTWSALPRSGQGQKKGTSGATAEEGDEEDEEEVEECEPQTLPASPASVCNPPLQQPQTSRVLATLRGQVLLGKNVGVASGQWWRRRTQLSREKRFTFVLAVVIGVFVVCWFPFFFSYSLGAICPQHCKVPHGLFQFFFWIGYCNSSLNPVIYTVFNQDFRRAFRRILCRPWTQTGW
T1 sequence (P22909 whole entry): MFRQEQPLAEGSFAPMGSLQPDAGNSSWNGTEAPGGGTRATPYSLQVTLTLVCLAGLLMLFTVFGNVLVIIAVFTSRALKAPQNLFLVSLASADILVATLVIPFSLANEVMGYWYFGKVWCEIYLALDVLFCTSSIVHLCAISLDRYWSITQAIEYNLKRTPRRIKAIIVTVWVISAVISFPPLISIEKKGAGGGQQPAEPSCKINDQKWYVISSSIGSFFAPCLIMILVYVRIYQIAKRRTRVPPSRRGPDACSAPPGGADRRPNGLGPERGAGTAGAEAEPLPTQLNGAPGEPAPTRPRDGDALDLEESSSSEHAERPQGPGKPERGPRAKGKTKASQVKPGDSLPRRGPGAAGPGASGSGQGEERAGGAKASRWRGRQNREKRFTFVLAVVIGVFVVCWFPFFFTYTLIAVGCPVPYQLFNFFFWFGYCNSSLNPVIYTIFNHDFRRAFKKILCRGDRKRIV
Outline: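 Rat cerebral cortex membranes (200 μg protein) incubated with 5 nM [3H]-clonidine and 10–12 competitor concentrations in 50 mM Tris-HCl pH 7.4, 45 min at 25 °C. Nonspecific binding with 10 μM phentolamine. GF/B filtration, scintillation counting, triplicate points.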

[7] = molecular target: Imidazoline I2 binding site (Oryctolagus cuniculus); assay: Displacement of [3H]idazoxan from imidazoline receptor I-2 of rabbit kidney membranes
Oryctolagus cuniculus [8] = assay: Mean arterial pressure following 15 minute pretreatment with intracisternal compound administration and 10 ug/kg iv clonidine; assay type: functional, Artery
Outline: (§1)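 Male normotensive Zika rabbits (2.5–3.5 kg), pentobarbitone 40 mg/kg iv anesthesia, 38 °C, tracheotomized, pancuronium 1 mg/kg iv, ventilated. Test drug given intracisternally as 0.2 mL after equal CSF removal, total 300 μg/kg; vehicle group 100 μL saline ic. Clonidine 10 μg/kg iv 15 min later. MAP = diastolic + 1/3 pulse pressure; HR from pressure signal. Mean ± SEM, n = 4–5; repeated-measures ANOVA.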

Oryctolagus cuniculus [9] = assay: Mean arterial pressure during 15 minute pretreatment with intracisternal compound administration; assay type: functional, Artery; outline: as §1
Oryctolagus cuniculus [10] = assay: Heart rate during 15 minute pretreatment with intracisternal compound administration; assay type: functional; outline: as §1
Oryctolagus cuniculus [11] = assay: Heart rate following 15 minute pretreatment with intracisternal compound administration and 10 ug/kg iv clonidine; assay type: functional; outline: as §1

## C(=C\c1ccccc1)/C1=NCCN1
[1]
  Ratio: 7410
[2]
  Ratio: 0.1
[3]
  Ratio: 741
[4]
  Ratio: 10

## c1ccc([C@H]2C[C@@H]2C2=NCCN2)cc1
[5]
  Log Ki: -7.93

## C[C@H](Cc1ccccc1)C1=NCCN1
[6]
  Log Ki: -5.4

## c1ccc([C@@H]2C[C@H]2C2=NCCN2)cc1
[5]
  Log Ki: -6.46

## C[C@@H](CC1=NCCN1)c1ccccc1
[6]
  Log Ki: -5.8
[7]
  Log Ki: -7

## CC(Cc1ccccc1)C1=NCCN1 (stereo not given)
[6]
  Log Ki: -5.45
Oryctolagus cuniculus [8]
  MAP: 91 mmHg
Oryctolagus cuniculus [9]
  MAP: 99 mmHg
Oryctolagus cuniculus [10]
  Heart rate: 363 beats min-1
Oryctolagus cuniculus [11]
  Heart rate: 355 beats min-1

## CC(Oc1ccccc1)C1=NCCN1 (stereo not given)
[1]
  Ratio: 0.04
[2]
  Ratio: 8.71
[3]
  Ratio: 0.32
[4]
  Ratio: 0.11

## C[C@H](CC1=NCCN1)c1ccccc1
[6]
  Log Ki: -5.9
[7]
  Log Ki: -5.6

## c1ccc(C2CC2C2=NCCN2)cc1 (stereo not given)
[5]
  Log Ki: -7.76

## CC(CC1=NCCN1)c1ccccc1 (stereo not given)
[6]
  Log Ki: -5.93
[7]
  Log Ki: -6.91

## c1ccc(CCC2=NCCN2)cc1 [PHENYZOLINE]
[6]
  Log Ki: -5.7
[1]
  Ratio: 794
[7]
  Log Ki: -8.6
[2]
  Ratio: 0.0007
[3]
  Ratio: 0.54
[4]
  Ratio: 1480

## C[C@@H](Cc1ccccc1)C1=NCCN1
[6]
  Log Ki: -5.3
